This note sets out measurements from ChEMBL document CHEMBL5252510, “A Novel Potent Oral Series of VEGFR2 Inhibitors Abrogate Tumor Growth by Inhibiting Angiogenesis” (J Med Chem, 2016).

Activity calls are given as the source filed them. The calls are words filed in the database; no cut-off is given here.

For data set [1], the target named is T1, Vascular endothelial growth factor receptor 2 (Homo sapiens, UniProt P35968). Description: Inhibition of VEGF-induced human VEGFR2 autophosphorylation transfected in CHO cells measured after 2 hrs by chemiluminescence assay. It counts as cell-based.
The target in data set [2] is T1, Vascular endothelial growth factor receptor 2. Description: Inhibition of human recombinant GST-fused VEGFR2 kinase domain transphosphorylation expressed in baculovirus expression system using poly-Glu-Tyr (4:1) as substrate measured after 10 mins in presence of gamma-[33P]-ATP by scintillation counting analysis.
The target in data set [3] is Mast/stem cell growth factor receptor Kit (Homo sapiens, UniProt P10721). Description: Inhibition of human recombinant GST-fused c-KIT expressed in baculovirus expression system using poly-Glu-Tyr (4:1) as substrate measured after 10 mins in presence of gamma-[33P]-ATP by scintillation counting analysis. In a few lines:
(§1)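 GST-fused kinase domains were expressed in baculovirus and purified on glutathione-Sepharose. 10 min at ambient temperature, stopped with EDTA. Filter binding and scintillation counting. IC50 by linear regression of percent inhibition.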

Data set [4] addresses Angiopoietin-1 receptor (Homo sapiens) (UniProt Q02763). Description: Inhibition of human recombinant GST-fused TIE2 expressed in baculovirus expression system using poly-Glu-Tyr (4:1) as substrate measured after 10 mins in presence of gamma-[33P]-ATP by scintillation counting analysis. In a few lines: as §1
Data set [5] deals with Proto-oncogene tyrosine-protein kinase receptor Ret (Homo sapiens, UniProt P07949). Description: Inhibition of human recombinant GST-fused RET expressed in baculovirus expression system using poly-Glu-Tyr (4:1) as substrate measured after 10 mins in presence of gamma-[33P]-ATP by scintillation counting analysis. Summed up: as §1
The target in data set [6] is T1, Vascular endothelial growth factor receptor 2. Description: Inhibition of VEGF-induced human VEGFR2 autophosphorylation expressed in HUVEC cells measured after 2 hrs by chemiluminescence assay. The data set is classed as cell-based.
Data set [7] addresses Platelet-derived growth factor receptor beta (Homo sapiens, UniProt P09619). Description: Inhibition of PDGFR (unknown origin) autophosphorylation expressed in mouse BALB/3T3 clone A31 cells by ELISA-based assay. The data set is classed as cell-based. In a few lines: (§2)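 Cells were stimulated with the respective ligand. Receptor tyrosine kinase autophosphorylation in the presence of compound was quantified by ELISA.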
In general terms: In an ELISA, binding on a coated surface is turned into a signal by an enzyme label.

For data set [8], the target named is Mast/stem cell growth factor receptor Kit (Homo sapiens, UniProt P10721, K642E). Description: Inhibition of KIT K642E mutant (unknown origin) autophosphorylation expressed in human GIST882 cells by ELISA-based assay. It counts as cell-based. Summed up: as §2
Data set [9] addresses Insulin-like growth factor 1 receptor (Homo sapiens, UniProt P08069). Description: Inhibition of IGF1R (unknown origin) autophosphorylation expressed in […] by ELISA-based assay. The data set is classed as cell-based. Summed up:
as §2

A short description of data set [10]: Dose normalized AUC(0 to infinity) in OFA rat at 3 mg/kg, po measured upto 24 hrs by HPLC/UV analysis. It counts as ADME, organism-based. The conditions noted are these: in vivo. In a few lines:
(§3)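 Female OFA rats, femoral artery/vein catheterized and recovered 96 h. Oral gavage of a micronized suspension in 0.5 % carboxymethyl cellulose at 25 or 3 mg/kg. Bioavailability taken against femoral-vein iv dosing. Plasma sampled 5 min–24 h (9 time points).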

The test system of data set [11] is Mus musculus. Description: Protection against VEGF-induced vessel extravasation in FVB mouse at 3 mg/kg pre-administrated for 2 to 48 hrs followed by evans-blue administration for 30 mins and measured 30 mins after dog VEGF164 addition. It counts as functional, organism-based. The conditions noted are these: time 3-49 hrs. Summed up: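 Female FVB mice (18–20 g), 3–4 per group. Oral 3 mg/kg at 48, 24 or 8 h before sacrifice. Evans blue 0.5 % (200 µl) given i.v. in the tail vein. 30 min later, 2 µL dog VEGF164 (10 ng/µL) injected intradermally into the ear pinna. Dye extravasation quantified by a computer-assisted system.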

Data set [12] in a line: Tmax in OFA rat at 25 mg/kg, po measured upto 24 hrs by HPLC/UV analysis. It counts as ADME, organism-based. To be noted: in vivo. Summed up:
as §3

Data set [13] can be described thus: Antitumor activity against rat BN472 cell implanted in Brown-Norway rat assessed as tumor growth inhibition by measuring T/C ratio at 3 mg/kg, po qd measured upto 14 days. The data set is classed as functional. The conditions noted are these: time <= 14 day. In a few lines: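 Female Brown-Norway rats (160-180 g) given 3 mm³ BN472 tumor fragments in mammary fat pads; at about 200 mm², randomized into groups of 7-8 and dosed orally with compound or PEG300 vehicle over 14 days; tumor growth followed, T/C computed; significance by 2-way RM-ANOVA.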

For data set [14], the species on record is Mus musculus. Description: Antiangiogenic activity in C57BL/6jNpa mouse harbouring mouse B16-BL6 cells assessed as reduction in K-trans level by measuring T/C ratio measured after 3 days by DCE-MRI assay. The data set is classed as functional. The conditions noted are these: time 3 day. Summed up: (§4)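 C57BL/6JNpa mice bearing B16/BL6 cervical lymph-node metastases, at least 8 per group, anaesthetized and given contrast agent; DCE-MRI Ktrans and iAUEC (permeability) and Vp (plasma volume) measured before and again after daily treatment; change per mouse recorded, mean ± SEM, one-way ANOVA with Holm-Sidak comparisons versus vehicle.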

Data set [15] can be described thus: Half life in Sprague-Dawley rat at 50 mg/kg, po measured upto 24 hrs by HPLC/UV analysis. The data set is classed as ADME, organism-based. To be noted: in vivo. In a few lines: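 Female Sprague Dawley rats, 8 weeks old, catheterized. Oral suspension in 0.5 % carboxymethyl cellulose at 50 mg/kg, n=3. Bioavailability taken against 3 mg/kg iv. Plasma sampled 5 min–24 h. Cmax and AUC(0–∞) dose-normalized.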

The species entered for data set [16] is Mus musculus. Description: Antiangiogenic activity in C57BL/6jNpa mouse harbouring mouse B16-BL6 cells assessed as reduction in K-trans level measured after 3 days by DCE-MRI assay relative to control. The data set is classed as functional. More on the design: scale not given: the % may be the effect or the level left. The conditions noted are these: time 3 day. Summed up: as §4

For data set [17], the species on record is Mus musculus. Description: Antiangiogenic activity in C57BL/6jNpa mouse harbouring mouse B16-BL6 cells assessed as reduction in iAUEC level measured after 3 days by DCE-MRI assay relative to control. The data set is classed as functional. More on the design: scale not given: the % may be the effect or the level left. To be noted: time 3 day. In a few lines:
as §4

The test system of data set [18] is B16-BL6. Description: Antitumor activity against mouse B16-BL6 cells implanted in C57BL/6jNpa mouse assessed as primary tumor growth inhibition at 3 mg/kg, po qd administered every 2 days started on day 7 post implantation measured after 21 days. The data set is classed as functional, organism-based. To be noted: time 7-21 day. Summed up:
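Female C57BL/6JNpa mice, 50000 B16/BL6 cells intradermally in both ear pinnae; primary tumor area (mm²) imaged days 7, 14, 21; randomized day 7 into groups of 5-6, oral dosing in PEG200 or PEG300 vehicle daily (or every 2 days) for 14 days; day 21 cervical lymph nodes weighed, metastasis lysates assayed for TIE-2 by ELISA; T/C ratios.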

In data set [19] the test system is BN472 cell. Description: Antitumor activity against rat BN472 cell implanted in Brown-Norway rat assessed as reduction in cell growth at 3 mg/kg, po qd measured upto 14 days by Ki67 staining based microscopic analysis. The data set is classed as functional, organism-based. To be noted: time <= 14.0 day. Summed up:
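BN472-bearing Brown-Norway rats dosed orally; Hoechst dye i.v. shortly before sacrifice to mark perfused vessels; tumors cryosectioned at 10 micron, blocked in 10 % goat serum/0.1 % Triton X-100, stained with rabbit anti-Ki67 (1:200) or anti-caspase 3 (1:10) and fluorescent secondary antibodies; fluorescence microscopy.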

What is called IC50 is the point on the concentration scale where inhibition reaches its midpoint. Turning to `O=C(Nc1cccc(C(F)(F)F)c1)c1cccc2cc(Oc3cc(CO)ncn3)ccc12` [BFH-772], the IC50 was 4.6 nM in [1]; 2.7 nM in data set [2]; greater than 2000 nM in [3]; 3 nM in data set [6]; 30 nM in data set [7]; 30 nM in data set [8]. The compound further came in with an IC50 in data set [9] greater than 500 nM. Also, the inhibition result in data set [4] and in data set [5] was “Active” each time. The compound also came in with an AUC/dose in data set [10] of 13.2 µmol·h/L. The result in [11] was Active.
What is called Tmax is the time at which the peak concentration occurs. For the compound `Nc1nccc(Oc2ccc3c(C(=O)Nc4cccc(C(F)(F)F)c4)cccc3c2)n1`, the IC50 in [1] was 4.2 nM; in data set [2] it was 9 nM; in data set [3], greater than 10000 nM; in [6], 2.9 nM; in [7], 30 nM; in data set [8] it was 30 nM. The IC50 in data set [9] was greater than 500 nM. Besides, the inhibition entry in data set [4] and in data set [5] was “Active” each time. In addition, the Tmax in data set [12] was 2 h. In addition, the T/C in [13] worked out at 35.5.
The half-life is the time in which the quantity being followed falls by half. Regarding `Nc1nccc(Oc2ccc3c(C(=O)Nc4ccc(F)c(C(F)(F)F)c4)cccc3c2)n1`, the T/C in [14] is 0.39; in [13], 5.6. In addition, the half-life in data set [15] is 4.5 h. Also, the outcome in data set [11], in data set [18] and in data set [19] was Active. The Activity is listed as 61% in data set [16] and 65% in [17].
Turning to `Nc1cc(Oc2ccc3c(C(=O)Nc4cccc(C(F)(F)F)c4)cccc3c2)ncn1`, the half-life in data set [15] is 10.1 h.
